# ChEMBL document CHEMBL2346664, “Synthesis, characterization and in vitro anticancer evaluation of novel 1,2,4-triazolin-3-one derivatives” (2013)
# Tests used:
# Type in all cases: functional
# 786-0 [1] = assay: Growth inhibition of human 786-0 cells after 48 hrs by sulforhodamine B assay; details: 786-0, 48 h
# How it was run: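 NCI 60-cell-line five-dose screen at 0.01, 0.1, 1, 10 and 100 µM final. Cells were plated at 5,000–40,000/well and grown 24 h at 37 °C, 5% CO2, then exposed to drug continuously for 48 h. Adherent cells were fixed with cold TCA (10% final) and stained with SRB; absorbance read at 515 nm. GI50 is the concentration where [(Ti-Tz)/(C-Tz)]×100 = 50, with Tz plates fixed at drug addition.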
# NCI-H460 = assay: Growth inhibition of human NCI-H460 cells assessed as cell growth at 10 '-5 M after 48 hrs by sulforhodamine B assay; details: NCI-H460, 48 h, read-out: Activity
# NCI-H23 = assay: Growth inhibition of human NCI-H23 cells assessed as cell growth at 10 '-5 M after 48 hrs by sulforhodamine B assay; details: NCI-H23, 48 h, read-out: Activity
# MOLT-4 = assay: Growth inhibition of human MOLT4 cells assessed as cell growth at 10 '-5 M after 48 hrs by sulforhodamine B assay; details: MOLT-4, 48 h, read-out: Activity
# T47D [2] = assay: Growth inhibition of human T47D cells assessed as cell growth at 10 '-6 M after 48 hrs by sulforhodamine B assay; details: read-out: Activity
# [3] = Growth inhibition of human Hs 578T cells assessed as cell growth at 10 '-6 M after 48 hrs by sulforhodamine B assay; details: read-out: Activity
# TK-10 = assay: Growth inhibition of human TK10 cells assessed as cell growth at 10 '-6 M after 48 hrs by sulforhodamine B assay; details: TK-10, 48 h, read-out: Activity
# UO-31 = assay: Growth inhibition of human UO31 cells assessed as cell growth at 10 '-6 M after 48 hrs by sulforhodamine B assay; details: UO-31, 48 h, read-out: Activity
# [4] = Growth inhibition of human […] cells assessed as growth inhibition at 10 uM after 48 hrs by sulforhodamine B assay; details: read-out: GI
# How it was run: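 Percent growth inhibition from the single 10^-5 M NCI-60 screen, reported as 100 minus growth percent. Growth percent was measured after 48 h drug exposure at 37 °C, 5% CO2, using TCA fixation, SRB staining and absorbance at 515 nm, against untreated controls and time-zero plates.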
# LOX IMVI = assay: Growth inhibition of human LOXIMVI cells assessed as growth inhibition at 10 uM after 48 hrs by sulforhodamine B assay; details: read-out: GI
# SNB-75 = assay: Growth inhibition of human SNB75 cells assessed as growth inhibition at 10 uM after 48 hrs by sulforhodamine B assay; details: SNB-75, 48 h, read-out: GI
# DU-145 = assay: Growth inhibition of human DU145 cells assessed as cell growth at 10 '-4 M after 48 hrs by sulforhodamine B assay; details: DU-145, 48 h, read-out: Activity
# K562 = assay: Growth inhibition of human K562 cells assessed as cell growth at 10 '-6 M after 48 hrs by sulforhodamine B assay; details: K562, 48 h, read-out: Activity
# A498 = assay: Growth inhibition of human A498 cells assessed as cell growth at 10 '-7 M after 48 hrs by sulforhodamine B assay; details: A498, 48 h, read-out: Activity
# How it was run: (§1)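 Percent growth at each of the five concentrations of the 48 h continuous-exposure NCI SRB screen. Drug stocks were in DMSO at 400× the top final concentration and diluted in medium with gentamicin. Growth was calculated as [(Ti-Tz)/(C-Tz)]×100 when Ti ≥ Tz, or [(Ti-Tz)/Tz]×100 when Ti < Tz. Tz plates were fixed at drug addition; untreated wells served as control. Absorbance was read at 515 nm.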
# SK-OV-3 = assay: Growth inhibition of human SKOV3 cells assessed as cell growth at 10 '-7 M after 48 hrs by sulforhodamine B assay; details: SK-OV-3, 48 h, read-out: Activity
# SF-295 = assay: Growth inhibition of human SF295 cells assessed as cell growth at 10 '-7 M after 48 hrs by sulforhodamine B assay; details: SF-295, 48 h, read-out: Activity
# Malme-3M = assay: Growth inhibition of human MALME-3M cells assessed as cell growth at 10 '-4 M after 48 hrs by sulforhodamine B assay; details: read-out: Activity
# A549 = assay: Growth inhibition of human A549 cells assessed as cell growth at 10 '-4 M after 48 hrs by sulforhodamine B assay; details: A549, 48 h, read-out: Activity; how it was run: as §1
# RPMI-8226 = assay: Growth inhibition of human RPMI8226 cells assessed as cell growth at 10 '-4 M after 48 hrs by sulforhodamine B assay; details: RPMI-8226, 48 h, read-out: Activity
# T47D [5] = assay: Growth inhibition of human T47D cells assessed as cell growth at 10 '-5 M after 48 hrs by sulforhodamine B assay; details: read-out: Activity
# MDA-MB-231 [6] = assay: Growth inhibition of human MDA-MB-231 cells assessed as cell growth at 10 '-5 M after 48 hrs by sulforhodamine B assay; details: MDA-MB-231, 48 h, read-out: Activity
# SN12C = assay: Growth inhibition of human SN12C cells assessed as cell growth at 10 '-5 M after 48 hrs by sulforhodamine B assay; details: read-out: Activity
# ACHN = assay: Growth inhibition of human ACHN cells assessed as cell growth at 10 '-5 M after 48 hrs by sulforhodamine B assay; details: read-out: Activity; how it was run: as §1
# SK-MEL-5 = assay: Growth inhibition of human SK-MEL-5 cells after 48 hrs by sulforhodamine B assay; details: SK-MEL-5, 48 h
# [7] = Growth inhibition of human Hs 578T cells assessed as cell growth at 10 '-8 M after 48 hrs by sulforhodamine B assay; details: read-out: Activity
# MDA-MB-231 [8] = assay: Growth inhibition of human MDA-MB-231 cells assessed as cell growth at 10 '-8 M after 48 hrs by sulforhodamine B assay; details: MDA-MB-231, 48 h, read-out: Activity
# 786-0 [9] = assay: Growth inhibition of human 786-0 cells assessed as cell growth at 10 '-8 M after 48 hrs by sulforhodamine B assay; details: 786-0, 48 h, read-out: Activity; how it was run: as §1
# M14 = assay: Growth inhibition of human M14 cells assessed as cell growth at 10 '-5 M after 48 hrs by sulforhodamine B assay; details: M14, 48 h, read-out: Activity
# OVCAR-4 = assay: Growth inhibition of human OVCAR4 cells assessed as cell growth at 10 '-8 M after 48 hrs by sulforhodamine B assay; details: OVCAR-4, 48 h, read-out: Activity
# IGROV-1 = assay: Growth inhibition of human IGROV1 cells assessed as cell growth at 10 '-8 M after 48 hrs by sulforhodamine B assay; details: IGROV-1, 48 h, read-out: Activity
# U-251 = assay: Growth inhibition of human U251 cells assessed as cell growth at 10 '-8 M after 48 hrs by sulforhodamine B assay; details: U-251, 48 h, read-out: Activity
compound,measurement,setting,value
Cc1nn(-c2ccc(Cl)cc2)c(=O)n1CCN1CCOCC1,GI50,786-0 [1],5.75 µM
same,CC50,786-0 [1]; read-out: pLC50 (the source's name) (converted),> 100 µM
same,TGI,786-0 [1]; read-out: pTGI,> 100 µM
Cc1cc(=O)oc2cc(OCCn3c(C)nn(-c4ccc(Cl)cc4)c3=O)ccc12,growth at 10 µM,NCI-H460,9%
same,growth at 10 µM,NCI-H23,32%
same,growth at 10 µM,MOLT-4,26%
same,growth at 1 µM,T47D [2],89%
same,growth at 1 µM,[3],68%
same,growth at 1 µM,TK-10,114%
same,growth at 1 µM,UO-31,74%
same,inhibition of growth at 10 µM,[4],67.1%
same,inhibition of growth at 10 µM,LOX IMVI,52%
same,inhibition of growth at 10 µM,SNB-75,79.6%
same,growth at 100 µM,DU-145,10%
same,growth at 1 µM,K562,53%
same,growth at 0.1 µM,A498,76%
same,growth at 0.1 µM,SK-OV-3,103%
same,growth at 0.1 µM,SF-295,85%
same,growth at 100 µM,Malme-3M,41%
same,growth at 100 µM,A549,27%
same,growth at 100 µM,RPMI-8226,45%
same,growth at 10 µM,T47D [5],45%
same,growth at 10 µM,MDA-MB-231 [6],42%
same,growth at 10 µM,SN12C,39%
same,growth at 10 µM,ACHN,35%
same,GI50,SK-MEL-5,8.48 µM
same,TGI,SK-MEL-5,> 1 µM
same,CC50,SK-MEL-5; read-out: LD50 (the source's name),> 1 µM
same,growth at 0.01 µM,[7],88%
same,growth at 0.01 µM,MDA-MB-231 [8],96%
same,growth at 0.01 µM,786-0 [9],103%
same,growth at 10 µM,M14,22%
same,growth at 0.01 µM,OVCAR-4,100%
same,growth at 0.01 µM,IGROV-1,108%
same,growth at 0.01 µM,U-251,98%
